Measured values pooled from the literature.
Compare with care: the assays were run in different laboratories.

CCOc1ccc(N(C)S(=O)(=O)c2cc(Cl)sc2C(=O)Nc2cc(Cl)cc(C(=O)O)c2)cc1OC — MRT(0-inf) (male C57BL/6 mouse, brain; intraperitoneal, 10 mg/kg): 0.854 h
C=CS(=O)(=O)c1ccc(Nc2nc(OCC3CCCCC3)c3nc[nH]c3n2)cc1 — MRT(0-t) (male BALB/c mouse, plasma; intraperitoneal, 20 mg/kg, single dose): 2.26 h
CC(=O)O[C@@]12CO[C@@H]1C[C@H](O)[C@@]1(C)C(=O)[C@H](O)C3=C(C)[C@@H](OC(=O)[C@H](O)[C@@H](NC(=O)OC(C)(C)C)c4ccccc4)C[C@@](O)([C@@H](OC(=O)c4ccccc4)[C@H]21)C3(C)C — MRT (male Kunming mouse, lung; oral, 20 mg/kg): 1.8 h
CC[S+]([O-])c1nc(-c2cccc(OCc3ccccc3)c2)cc(C(F)(F)F)n1 (centres unmarked) — CC50 (HEK-293T; cell growth or viability, ATP luminescence; 24 h): 20 µM
CCCCCNC[C@H](O)c1cc(Cl)cc2c1-c1ccc(Cl)cc1C2 — CC50 (HepG2; cell growth or viability; 48 h): 6.3 µM
CCS(=O)(=O)c1nc(C)cc(-c2ccccc2)n1 — CC50 (HEK-293T; cell growth or viability, ATP luminescence; 24 h): > 60 µM
CCCCCCCCNCC(O)c1cc(Cl)cc2c1-c1ccc(Cl)cc1C2 (racemic) — CC50 (HepG2; cell growth or viability; 48 h): 5.9 µM
CCN1CCN(Cc2ccc(NC(=O)c3ccc(C)c(NC(=O)c4cncc(-c5cccs5)c4)c3)cc2C(F)(F)F)CC1 — MRT (mouse, plasma; intraperitoneal, 20 mg/kg, single dose): 3.52 h
